In general, IC50 refers to the concentration needed to halve the response being measured. The EC50 is the concentration at which the effect is half-maximal.

Assay [1] addresses T1, Serine/threonine-protein kinase Chk1 (Homo sapiens, UniProt O14757).
T1 sequence (O14757 whole entry): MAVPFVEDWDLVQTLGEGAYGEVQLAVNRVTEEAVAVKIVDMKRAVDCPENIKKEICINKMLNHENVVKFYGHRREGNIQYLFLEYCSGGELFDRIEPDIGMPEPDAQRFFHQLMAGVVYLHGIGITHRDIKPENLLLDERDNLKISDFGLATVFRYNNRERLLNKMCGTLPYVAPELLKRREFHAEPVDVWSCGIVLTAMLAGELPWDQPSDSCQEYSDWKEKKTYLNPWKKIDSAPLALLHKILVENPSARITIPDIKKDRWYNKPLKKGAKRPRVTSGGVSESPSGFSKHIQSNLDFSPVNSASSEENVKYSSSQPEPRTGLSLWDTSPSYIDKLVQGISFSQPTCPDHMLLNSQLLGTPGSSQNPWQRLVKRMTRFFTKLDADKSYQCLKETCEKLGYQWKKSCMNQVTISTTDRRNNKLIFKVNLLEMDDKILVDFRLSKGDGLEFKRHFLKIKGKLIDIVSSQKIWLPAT
As to the kind of experiment: Inhibition of human recombinant Chk1 using biotinylated AKT substrate after 30 mins by Alphascreen biochemical assay. On the technique in general: In Alpha technology, singlet oxygen from a donor bead excites a nearby acceptor bead.

In assay [2] the target is T1, Serine/threonine-protein kinase Chk1. As to the kind of experiment: Inhibition of CHK1 in human HT29 cells assessed as phosphorylation of histone H3 after 24 hrs by checkpoint abrogation cellular assay. It is filed as cell-based, HT-29.
A further assay concerns the target Acetylcholinesterase (Homo sapiens, UniProt P22303). Nature of the assay: Inhibition of human acetylcholine esterase by horseradish peroxidase-coupled fluorescence assay. In a few lines: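 Human AChE at 0.006 U/ml, with 0.25 μM acetylcholine chloride, 0.06 U/ml choline oxidase, 0.05 U/ml horseradish peroxidase and 200 μM Amplex Red, in proprietary buffer with test compound. Incubated 30 min at 25 °C. Fluorescence read.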

Sequence of Acetylcholinesterase (P22303 whole entry): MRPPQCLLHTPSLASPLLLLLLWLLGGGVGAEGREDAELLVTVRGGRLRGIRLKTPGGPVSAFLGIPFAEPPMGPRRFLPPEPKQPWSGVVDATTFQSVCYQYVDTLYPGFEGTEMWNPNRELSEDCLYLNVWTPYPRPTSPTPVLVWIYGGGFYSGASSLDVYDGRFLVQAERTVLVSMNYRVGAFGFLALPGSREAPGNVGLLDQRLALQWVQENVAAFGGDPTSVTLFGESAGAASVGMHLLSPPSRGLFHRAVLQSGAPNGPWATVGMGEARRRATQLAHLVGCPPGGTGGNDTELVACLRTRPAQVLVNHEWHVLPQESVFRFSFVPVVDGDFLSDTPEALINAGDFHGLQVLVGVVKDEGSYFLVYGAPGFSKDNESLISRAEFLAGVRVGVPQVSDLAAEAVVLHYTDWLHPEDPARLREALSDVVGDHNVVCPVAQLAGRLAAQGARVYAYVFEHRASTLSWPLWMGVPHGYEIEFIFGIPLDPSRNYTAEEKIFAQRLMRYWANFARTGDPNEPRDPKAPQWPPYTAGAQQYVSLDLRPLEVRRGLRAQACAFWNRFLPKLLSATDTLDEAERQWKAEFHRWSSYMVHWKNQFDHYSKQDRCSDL

For the compound `CN1CCN(c2cccc(-c3cnc4[nH]c5cnc(C#N)cc5c4c3)c2)CC1`, the figures for the IC50 (in assay [1]; against Acetylcholinesterase) were 1.9 nM and 4770 nM, respectively. In addition, the EC50 in assay [2] turned out to be 133 nM.

For the compound `Cn1cc(-c2cc3c(cn2)[nH]c2ncc(-c4ccc(CN5CCCCC5)cc4)cc23)cn1`, the half-maximal inhibitory concentration (IC50) in assay [1] came out at 0.31 nM; against Acetylcholinesterase, 874 nM. In addition, the EC50 in assay [2] is 9 nM.

Consider `c1nnc(-c2cc3c(cn2)[nH]c2ncc(-c4ccc(CN5CCCCC5)cc4)cc23)o1`, for which the IC50 worked out at 0.95 nM in assay [1] and 450 nM against Acetylcholinesterase. In addition, in assay [2], the EC50 stood at 103 nM.

As to `c1cnc(-c2cc3c(cn2)[nH]c2ncc(-c4ccc(CN5CCCCC5)cc4)cc23)cn1`, the figures for the IC50 (in assay [1]; against Acetylcholinesterase) were 2.3 nM and 1210 nM, respectively. Besides, the concentration for a half-maximal effect (EC50) in assay [2] turned out to be 168 nM.

`CC(C)(c1ccc(-c2cnc3[nH]c4cnc(C#N)cc4c3c2)cc1)N1CCCCC1`: the IC50 amounted to 10.2 nM in assay [1] and 507 nM against Acetylcholinesterase. The EC50 in assay [2] amounted to 228 nM.

For `CCNC(=O)c1cc2c(cn1)[nH]c1ncc(-c3ccc(CN4CCCCC4)cc3)cc12`, the IC50 in assay [1] worked out at 102 nM. The concentration giving a half-maximal response (EC50) in assay [2] is 2230 nM.

With `N#Cc1cc2c(cn1)[nH]c1ncc(-c3ccccc3O)cc12`, in assay [1], the 50% inhibitory concentration (IC50) turned out to be 41.7 nM. Further, the EC50 in assay [2] is > 5000 nM.

On to `CCNc1cnc2[nH]c3cnc(C#N)cc3c2c1`, for which the half-maximal inhibitory concentration (IC50) in assay [1] is 56.6 nM. For the same compound, in assay [2], the EC50 is 1790 nM.

Turning to `CC(=O)Nc1cccc(-c2cnc3[nH]c4cnc(C#N)cc4c3c2)c1`, the half-inhibitory concentration (IC50) in assay [1] stood at 13.5 nM. The EC50 in assay [2] was determined as 425 nM.

Regarding `N#Cc1cc2c(cn1)[nH]c1ncc(-c3ccc(CN4CCC[C@@H](O)C4)cc3)cc12`, the IC50 came to 1.9 nM in assay [1] and 708 nM at Acetylcholinesterase. In assay [2], the EC50 is 118 nM.

As for `N#Cc1cc2c(cn1)[nH]c1ncc(-c3ccncc3)cc12`, the IC50 in assay [1] was 42.7 nM. For the same compound, the EC50 in assay [2] is > 5000 nM.

For `c1cncc(-c2cc3c(cn2)[nH]c2ncc(-c4ccc(CN5CCCCC5)cc4)cc23)c1`, the IC50 was determined as 0.95 nM in assay [1] and 493 nM at Acetylcholinesterase. Besides, the 50% effective concentration (EC50) in assay [2] came to 75.1 nM.

Turning to `CCN1CCc2cc(-c3cnc4[nH]c5cnc(C#N)cc5c4c3)ccc2C1`, the results for the IC50 (in assay [1]; at Acetylcholinesterase) were 2.3 nM and 160 nM, respectively. The EC50 in assay [2] is 152 nM.

In the case of `NC(=O)c1cc2c(cn1)[nH]c1ncc(-c3ccc(CN4CCCCC4)cc3)cc12`, the IC50 in assay [1] is 4.3 nM; against Acetylcholinesterase it was 217 nM. For the same compound, the EC50 in assay [2] is 292 nM.

With `N#Cc1cc2c(cn1)[nH]c1ncc(-c3cccc(CO)c3)cc12`, the IC50 in assay [1] is 27.1 nM. In addition, the EC50 in assay [2] was > 5000 nM.

With `c1cc(-c2cnc3[nH]c4cnc(-c5cnoc5)cc4c3c2)ccc1CN1CCCCC1`, the IC50 in assay [1] is 1.1 nM; at Acetylcholinesterase it was 659 nM. The EC50 in assay [2] was 145 nM.

Take `c1ncc(-c2cc3c(cn2)[nH]c2ncc(-c4ccc(CN5CCCCC5)cc4)cc23)cn1`: the IC50 in assay [1] was determined as 5.1 nM; against Acetylcholinesterase, 266 nM. For the same compound, the EC50 in assay [2] is 163 nM.

Regarding `CC1(C)CCCN(Cc2ccc(-c3cnc4[nH]c5cnc(C#N)cc5c4c3)cc2)C1`, the IC50 in assay [1] is 9.4 nM; against Acetylcholinesterase, 3330 nM. Moreover, in assay [2], the concentration for a half-maximal effect (EC50) stood at 128 nM.

In the case of `OCc1cc2c(cn1)[nH]c1ncc(-c3ccc(CN4CCCCC4)cc3)cc12`, in assay [1], the IC50 amounted to 18.3 nM. Moreover, the EC50 in assay [2] turned out to be 447 nM.

Regarding `c1cc2c(cn1)[nH]c1ncc(-c3ccc(CN4CCCCC4)cc3)cc12`, in assay [1], the IC50 is 18.6 nM. For the same compound, in assay [2], the EC50 worked out at 1920 nM.

Regarding `CN1CCN(c2ccc(-c3cnc4[nH]c5cnc(C#N)cc5c4c3)cc2)CC1`, inhibition on Acetylcholinesterase was half-maximal at 18 nM (IC50).

Turning to `N#Cc1cc2c(cn1)[nH]c1ncc(-c3ncc[nH]3)cc12`, the IC50 in assay [1] is 14.7 nM. The EC50 in assay [2] was > 5000 nM.

On to `N#Cc1cc2c(cn1)[nH]c1ncc(-c3ccc(CN4CCCCC4)nc3)cc12`, for which the values for the half-maximal inhibitory concentration (IC50) (in assay [1]; at Acetylcholinesterase) were 5.3 nM and 187 nM, respectively. In addition, the EC50 in assay [2] is 540 nM.

With `N#Cc1cc2c(cn1)[nH]c1ncc(-c3ccc(CN4CCC(O)CC4)cc3)cc12`, the IC50 in assay [1] is 1.8 nM; against Acetylcholinesterase, 378 nM. Moreover, the EC50 in assay [2] came to 144 nM.

On to `N#Cc1cc2c(cn1)[nH]c1ncc(O)cc12`, for which the IC50 in assay [1] was determined as 38.1 nM. In addition, the EC50 in assay [2] was > 5000 nM.

Turning to `Cn1ccc(-c2cnc3[nH]c4cnc(C#N)cc4c3c2)n1`, in assay [1], the IC50 was 33.8 nM. Also, the EC50 in assay [2] stood at 2500 nM.

For `COc1cc2c(cn1)[nH]c1ncc(-c3ccc(CN4CCCCC4)cc3)cc12`, the IC50 in assay [1] came out at 19.8 nM. The 50% effective concentration (EC50) in assay [2] worked out at 986 nM.

For the compound `CCN1CCc2sc(-c3cnc4[nH]c5cnc(C#N)cc5c4c3)cc2C1`, the IC50 was determined as 0.78 nM in assay [1] and 259 nM at Acetylcholinesterase. The EC50 in assay [2] came out at 50.9 nM.

As for `N#Cc1cc2c(cn1)[nH]c1ncc(-c3ccc(CN4CCC(C#N)CC4)cc3)cc12`, the IC50 in assay [1] is 11.6 nM; against Acetylcholinesterase, 2690 nM. In addition, the EC50 in assay [2] was found to be 339 nM.

Turning to `N#Cc1cc2c(cn1)[nH]c1ncc(-c3cccs3)cc12`, the concentration for half-maximal inhibition (IC50) in assay [1] is 20.2 nM. Moreover, in assay [2], the EC50 worked out at 478 nM.

In the case of `N#Cc1cc2c(cn1)[nH]c1ncc(-c3ccc(CO)cc3)cc12`, in assay [1], the IC50 stood at 11.4 nM. Besides, the EC50 in assay [2] worked out at 938 nM.

Turning to `N#Cc1cc2c(cn1)[nH]c1ncc(-c3cccnc3)cc12`, the IC50 in assay [1] was 76.5 nM. Moreover, the EC50 in assay [2] was > 5000 nM.

With `N#Cc1cc2c(cn1)[nH]c1ncc(Br)cc12`, the IC50 in assay [1] was 140 nM.

On to `N#Cc1cc2c(cn1)[nH]c1ncccc12`, for which the 50% inhibitory concentration (IC50) in assay [1] turned out to be 414 nM.

`N#Cc1cc2c(cn1)[nH]c1ncc(-c3ccc(CN4CCC(F)CC4)cc3)cc12`: the IC50 came out at 5 nM in assay [1] and 890 nM on Acetylcholinesterase. The EC50 in assay [2] stood at 95.8 nM.

Turning to `C[C@@H]1C[C@H](C)CN(Cc2ccc(-c3cnc4[nH]c5cnc(C#N)cc5c4c3)cc2)C1`, the IC50 worked out at 4.2 nM in assay [1] and 4100 nM against Acetylcholinesterase. For the same compound, the EC50 in assay [2] came out at 209 nM.

Regarding `N#Cc1cc2c(cn1)[nH]c1ncc(-c3ccc(CN4CCOCC4)cc3)cc12`, the IC50 in assay [1] came to 13.9 nM; on Acetylcholinesterase it was 13300 nM. Moreover, in assay [2], the EC50 was 216 nM.

As for `N#Cc1cc2c(cn1)[nH]c1ncc(-c3ccc(N4CCOCC4)cc3)cc12`, the IC50 in assay [1] turned out to be 78.7 nM. Also, in assay [2], the EC50 worked out at 219 nM.

As for `c1cc(-c2cc3c(cn2)[nH]c2ncc(-c4ccc(CN5CCCCC5)cc4)cc23)cnn1`, the IC50 is 2.9 nM in assay [1] and 1040 nM against Acetylcholinesterase. In assay [2], the EC50 was 656 nM.

Regarding `CC1(C)CCN(Cc2ccc(-c3cnc4[nH]c5cnc(C#N)cc5c4c3)cc2)CC1`, the values for the IC50 (in assay [1]; at Acetylcholinesterase) were 4.4 nM and 11 nM, respectively. The EC50 in assay [2] turned out to be 172 nM.

For `N#Cc1cc2c(cn1)[nH]c1ncc(-c3ccoc3)cc12`, the IC50 in assay [1] is 16.6 nM. For the same compound, the EC50 in assay [2] was found to be 180 nM.

With `N#Cc1cc2c(cn1)[nH]c1ncc(-c3nc(CN4CCCCC4)cs3)cc12`, the values for the IC50 (in assay [1]; at Acetylcholinesterase) were 13.6 nM and 18 nM, respectively. In assay [2], the EC50 stood at 658 nM.

As to `c1cc(-c2cc3c(cn2)[nH]c2ncc(-c4ccc(CN5CCCCC5)cc4)cc23)ccn1`, the IC50 is 9.1 nM in assay [1] and 777 nM against Acetylcholinesterase. Besides, in assay [2], the 50% effective concentration (EC50) is 1570 nM.

Turning to `C[C@@H]1CCC[C@H](C)N1Cc1ccc(-c2cnc3[nH]c4cnc(C#N)cc4c3c2)cc1`, the concentration for half-maximal inhibition (IC50) was 2.1 nM in assay [1] and 135 nM against Acetylcholinesterase. Further, the 50% effective concentration (EC50) in assay [2] was 99.1 nM.

Take `Oc1cc2c(cn1)[nH]c1ncc(-c3ccc(CN4CCCCC4)cc3)cc12`: the IC50 in assay [1] was found to be 863 nM.

For `c1ncc(-c2cc3c(cn2)[nH]c2ncc(-c4ccc(CN5CCCCC5)cc4)cc23)s1`, the results for the IC50 (in assay [1]; against Acetylcholinesterase) were 1.3 nM and 496 nM, respectively. The EC50 in assay [2] amounted to 62.7 nM.

For the compound `N#Cc1cc2c(cn1)[nH]c1ncc(-c3ccccn3)cc12`, the IC50 in assay [1] turned out to be 127 nM. Moreover, the EC50 in assay [2] was > 5000 nM.

On to `c1ncc(-c2cc3c(cn2)[nH]c2ncc(-c4ccc(CN5CCCCC5)cc4)cc23)o1`, for which the IC50 came out at 0.46 nM in assay [1] and 323 nM against Acetylcholinesterase. Further, the EC50 in assay [2] turned out to be 23.9 nM.
